In test [1] the test system is Rattus norvegicus. The test is described as follows: Antihypertensive activity in Wistar rat assessed as normalization of L-NAME-induced aorta thickness at 10 mg/kg/day, po for 4 weeks. Type of test: functional, organism-based. The essentials:
(§1)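 L-NAME (20 mg/kg/day, drinking water, 8 weeks) hypertensive two-month-old male Wistar rats; treatments in drinking water daily for the last 4 weeks. Systolic pressure by tail-cuff in conscious animals. At sacrifice heart weighed (corrected to body weight); aortic rings from descending thoracic aorta, formaldehyde-flushed, media thickness by planimetry. Mean ± SEM of 10 rats.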

For test [2], the system named is Rattus norvegicus. The test is described as follows: Antihypertensive activity in Wistar rat assessed as normalization of L-NAME-induced systolic blood pressure at 30 mg/kg/day, po for 4 weeks. Format: functional, organism-based. As to conditions: Artery. In short, it runs like this:
as §1

Test [3] has as its system Rattus norvegicus. The test is described as follows: Antihypertensive activity in L-NAME-induced Wistar rat assessed as decrease in blood cholesterol level at 30 mg/kg/day, po for last 4 weeks measured after 8 weeks. Format: functional. The essentials: (§2)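 Two-month-old male Wistar rats given L-NAME in drinking water (20 mg/kg/day) for 8 weeks. From week 4, treatment is given daily in drinking water during 12.00–18.00 h, at the dose stated in the line. Ten rats per group. Sacrificed under halothane between 9.00 and 10.00 h. Serum is measured on an automatic analyzer. Mean ± SEM, nonparametric statistics.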

The subject of a further test is VSMC. The test is described as follows: Displacement of [125I]angiotensin II from angiotensin 2 receptor in Wistar rat VSMC cells by gamma-counter. Type of test: cell-based. Further details: concentration or dose not given beside the values. In short, it runs like this:
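Rat aortic VSMC (collagenase-derived primary cultures, passages 3-5) resuspended in Tris-glucose-NaCl buffer pH 7.4 at 0.5 μg/μL protein; 125 μg protein incubated 45 min with 0.15 nM 125I-angiotensin II plus compound. Bound separated by centrifugation, pellet washed with cold 0.15 M NaCl, gamma counted; nonspecific binding with 10^-4 M angiotensin II.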

Test [4] has as its system Rattus norvegicus. The test is described as follows: Antihypertensive activity in L-NAME-induced Wistar rat assessed as decrease in blood LDH level at 30 mg/kg/day, po for last 4 weeks measured after 8 weeks. Type of test: functional. The essentials:
as §2

The test system of test [5] is Rattus norvegicus. The test is described as follows: Antihypertensive activity in L-NAME-induced Wistar rat assessed as decrease in blood calcium level at 30 mg/kg/day, po for last 4 weeks measured after 8 weeks. Format: functional. In short, it runs like this:
as §2

For test [6], the system named is Rattus norvegicus. The test is described as follows: Antihypertensive activity in Wistar rat assessed as normalization of L-NAME-induced HNE-lysine accumulation in vessel walls at 30 mg/kg/day, po for 4 weeks in presence of losartan. Type of test: functional, organism-based. The essentials: (§3)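 Male Wistar rats on L-NAME in drinking water (20 mg/kg/day) for 8 weeks, treatments in drinking water for the last 4 weeks. Thoracic aorta lysates run on SDS-PAGE and Western blotted for collagen type I, fibronectin or HNE-lysine, with β-tubulin as loading control; ECL detection, densitometry. Expressed as percent of basal; mean ± SEM of 10 experiments.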

The test system of test [7] is Rattus norvegicus. The test is described as follows: Antihypertensive activity in L-NAME-induced Wistar rat assessed as decrease in blood glucose level at 30 mg/kg/day, po for last 4 weeks measured after 8 weeks. Format: functional. The essentials: as §2
For test [8], the system named is Rattus norvegicus. The test is described as follows: Antihypertensive activity in L-NAME-induced Wistar rat assessed as decrease in blood Na+ level at 30 mg/kg/day, po for last 4 weeks measured after 8 weeks. Type of test: functional. The essentials: as §2
Test [9] relates to Rattus norvegicus. The test is described as follows: Antihypertensive activity in Wistar rat assessed as normalization of L-NAME-induced heart weight at 30 mg/kg/day, po for 4 weeks in presence of L-NAME. Type of test: functional, organism-based. In short, it runs like this:
as §1

Test [10] deals with Rattus norvegicus. The test is described as follows: Antihypertensive activity in L-NAME-induced Wistar rat assessed as decrease in blood ALT level at 30 mg/kg/day, po for last 4 weeks measured after 8 weeks. Format: functional. In short, it runs like this: as §2
Test [11] in a line: Antioxidant activity assessed as inhibition of oxidation of chromogen (ABTS) measured per mmol/L of product by total antioxidant assay. Format: functional. In short, it runs like this:
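Total antioxidant status kit: inhibition of ABTS oxidation by metmyoglobin and hydrogen peroxide, followed at 600 nm absorbance; antioxidant ability proportional to absorbance reduction, expressed as mM. Compounds tested at 1 mmol/L.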

In test [12] the test system is Rattus norvegicus. The test is described as follows: Antihypertensive activity in L-NAME-induced Wistar rat assessed as decrease in blood creatinine level at 30 mg/kg/day, po for last 4 weeks measured after 8 weeks. Format: functional. In short, it runs like this:
as §2

Test [13] has as its system Rattus norvegicus. The test is described as follows: Antihypertensive activity in Wistar rat assessed as normalization of L-NAME-induced collagen 1 level in vessel walls at 30 mg/kg/day, po for 4 weeks in presence of losartan. Format: functional, organism-based. The essentials: as §3
Test [14] concerns Rattus norvegicus. The test is described as follows: Antihypertensive activity in L-NAME-induced Wistar rat assessed as decrease in blood AST level at 30 mg/kg/day, po for last 4 weeks measured after 8 weeks. Format: functional. The essentials:
as §2

For test [15], the system named is Rattus norvegicus. The test is described as follows: Antihypertensive activity in L-NAME-induced Wistar rat assessed as decrease in blood triglyceride level at 30 mg/kg/day, po for last 4 weeks measured after 8 weeks. Format: functional. In short, it runs like this: as §2
Test [16] deals with Rattus norvegicus. The test is described as follows: Antihypertensive activity in Wistar rat assessed as normalization of L-NAME-induced systolic blood pressure at 10 mg/kg/day, po for 4 weeks. Type of test: functional, organism-based. To be noted: Artery. The essentials: as §1
Test [17] has as its system Rattus norvegicus. The test is described as follows: Antihypertensive activity in L-NAME-induced Wistar rat assessed as decrease in blood protein level at 30 mg/kg/day, po for last 4 weeks measured after 8 weeks. Type of test: functional. In short, it runs like this: as §2
Test [18] deals with Rattus norvegicus. The test is described as follows: Antihypertensive activity in Wistar rat assessed as normalization of L-NAME-induced fibronectin content in vessel walls at 30 mg/kg/day, po for 4 weeks in presence of losartan. Format: functional, organism-based. The essentials:
as §3

Test [19] concerns Rattus norvegicus. The test is described as follows: Antihypertensive activity in L-NAME-induced Wistar rat assessed as decrease in blood urea level at 30 mg/kg/day, po for last 4 weeks measured after 8 weeks. Type of test: functional. In short, it runs like this: as §2
For test [20], the system named is Rattus norvegicus. The test is described as follows: Antihypertensive activity in L-NAME-induced Wistar rat assessed as decrease in blood […] level at 30 mg/kg/day, po for last 4 weeks measured after 8 weeks. Type of test: functional. The essentials: as §2

Activity calls are given as the source filed them. The rule behind the calls is not given here.

As to `CCCCc1ncc(COC(=O)CCc2ccc(O)c(O)c2)n1Cc1ccc(-c2ccccc2-c2nnn[nH]2)cc1`, the result in the test on Rattus norvegicus [1] and with Rattus norvegicus [16] was inactive. The result in the test with Rattus norvegicus [2], with Rattus norvegicus [6], in the test on Rattus norvegicus [9], with Rattus norvegicus [13] and in the test with Rattus norvegicus [18] was Active. For the same molecule, the Activity in the test with Rattus norvegicus [3] is 55 mg/dL; in the test with VSMC, 60%; with Rattus norvegicus [4] it was 600 IU/L; in the test with Rattus norvegicus [5], 8.6 mg/dL; in the test with Rattus norvegicus [7], 149 mg/dL; with Rattus norvegicus [8], 151 mmol/L. Further, the Activity in the test with Rattus norvegicus [10] amounted to 25 IU/L; in test [11], 0.31 mmol/L; in the test on Rattus norvegicus [12], 0.43 mg/dL; in the test on Rattus norvegicus [14], 85 IU/L; in the test with Rattus norvegicus [15] it was 60 mg/dL; with Rattus norvegicus [17] it was 4.5 g/dL. Further, the Activity in the test on Rattus norvegicus [19] worked out at 24 mg/dL; in the test with Rattus norvegicus [20] it was 4.4 mmol/L.

The values are drawn from ChEMBL document CHEMBL1156133, “Losartan-antioxidant hybrids: novel molecules for the prevention of hypertension-induced cardiovascular damage” (J Med Chem, 2009).
